Test results taken from ChEMBL document CHEMBL4270554, “Discovery of the cancer cell selective dual acting anti-cancer agent (Z)-2-(1H-indol-3-yl)-3-(isoquinolin-5-yl)acrylonitrile (A131)” (Eur J Med Chem, 2018).
Calls of active or inactive are those of the source. No cut-off for these calls is given here.

Assays:
[1] = tested on: HeLa; assay: Induction of autophagy in human HeLa cells assessed as increase in LC3-2 to LC3-1 ratio at 10 uM after 6 hrs by immunoblot analysis relative to control; assay type: functional
Outline: (§1)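 HeLa cells exposed 6 h to test agent (0.625–10 μM series) or chloroquine (1.25–100 μM series) vs DMSO; lysed in 1% Triton buffer (25 mM Tris pH 8.0, 150 mM NaCl, DTT, protease/phosphatase inhibitors), 14% SDS-PAGE, immunoblot with anti-LC3, anti-pH3(Ser10), β-actin loading. LC3-II/LC3-I band intensity ratio expressed relative to DMSO control.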

[2] = tested on: HeLa; assay: Induction of autophagy in human HeLa cells assessed as increase in LC3-2 to LC3-1 ratio at 50 uM after 6 hrs by immunoblot analysis relative to control; assay type: functional; outline: as §1
[3] = tested on: HeLa; assay: Inhibition of mitotic progression in human HeLa cells assessed as upregulation of phosphorylated histone H3 (Ser10) level up to 100 uM after 6 hrs by immunoblot analysis; assay type: functional, cell-based
Outline: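 HeLa cells treated 6 h with 0.625–10 μM test agent or chloroquine (1.25–100 μM), or DMSO. Lysis in 1% Triton buffer (pH 8.0) with protease and phosphatase inhibitors, 14% SDS-PAGE, immunoblot for LC3, pH3 (Ser10) and β-actin. Band intensity ratios (LC3-II/LC3-I; pH3) expressed relative to DMSO control.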

[4] = tested on: HeLa; assay: Induction of mitotic arrest in human HeLa cells assessed as formation of misaligned chromosomes at 15 to 25 uM after 6 hrs by DAPI staining-based immunofluorescence analysis; assay type: functional, cell-based
[5] = tested on: HeLa; assay: Induction of mitotic arrest in human HeLa cells assessed as formation of disorganized spindles at 15 to 25 uM after 6 hrs by DAPI staining-based immunofluorescence analysis; assay type: functional, cell-based
[6] = tested on: HeLa; assay: Induction of autophagy in human HeLa cells assessed as increase in LC3-2 to LC3-1 ratio at 2.5 uM after 6 hrs by immunoblot analysis relative to control; assay type: functional; outline: as §1
[7] = tested on: HeLa; assay: Induction of autophagy in human HeLa cells assessed as increase in LC3-2 to LC3-1 ratio at 100 uM after 6 hrs by immunoblot analysis relative to control; assay type: functional; outline: as §1
[8] = tested on: HeLa; assay: Induction of autophagy in human HeLa cells assessed as increase in LC3-2 to LC3-1 ratio at 1.25 uM after 6 hrs by immunoblot analysis relative to control; assay type: functional; outline: as §1

## CCN(CC)CCCC(C)Nc1ccnc2cc(Cl)ccc12 (stereo not drawn) [CHLOROQUINE]
[1]
  fold change (FC): 3.1
[2]
  fold change (FC): 4.2
[3]
  inhibition: inactive
[4]
  Activity: inactive
[5]
  Activity: inactive
[6]
  fold change (FC): 1.9
[7]
  fold change (FC): 4.2
[8]
  fold change (FC): 1.7
